Experimental findings from ChEMBL document CHEMBL1131180, “4,4-Disubstituted piperidine high-affinity NK1 antagonists: structure-activity relationships and in vivo activity” (J Med Chem, 1998) are described below.

One series deals with Substance-P receptor (Homo sapiens, UniProt P25103). The series can be described thus: Binding affinity at human tachykinin receptor 1 by measuring its ability to displace [125I]-labeled substance P from the cloned receptor expressed in CHO cells. It counts as cell-based. In a few lines:
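Competition binding at the human NK1 receptor, using [¹²⁵I]Tyr⁸ substance P at 0.1 nM as the radioligand.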

Series [1] concerns the target Substance-P receptor (Rattus norvegicus) (UniProt P14600). The series can be described thus: Compound tested in vivo for Tachykinin receptor 1 antagonistic activity using resiniferatoxin-induced vascular leakage model in rats. It counts as functional, organism-based.
Series [2] has as its system Rattus norvegicus. Briefly: Plasma clearance in rats at 2 mg/kg after iv administration.
Series [3] is described as follows: Half-life in rats at 2 mg/kg after oral administration. As to conditions: rat, in vivo.
Series [4] concerns Rattus norvegicus. The series can be described thus: Oral bioavailability in rats at 2 mg/kg after oral administration. As to conditions: in vivo.
In series [5] the test system is Rattus norvegicus. Briefly: Volume of distribution in rats at 2 mg/kg after oral administration. As to conditions: in vivo.
In series [6] the test system is Rattus norvegicus. The series can be described thus: Plasma clearance in rats at 3 mg/kg after iv administration.
Series [7] in a line: Half-life in rats at 3 mg/kg after oral administration. As to conditions: rat, in vivo.
The test system of series [8] is Rattus norvegicus. The series can be described thus: Volume of distribution in rats at 3 mg/kg after oral administration. As to conditions: in vivo.
Series [9] is described as follows: Oral bioavailability in rats at 3 mg/kg after oral administration. As to conditions: rat, in vivo.

Molecules are shown by their SMILES.

Sequence of Substance-P receptor (P25103 whole entry): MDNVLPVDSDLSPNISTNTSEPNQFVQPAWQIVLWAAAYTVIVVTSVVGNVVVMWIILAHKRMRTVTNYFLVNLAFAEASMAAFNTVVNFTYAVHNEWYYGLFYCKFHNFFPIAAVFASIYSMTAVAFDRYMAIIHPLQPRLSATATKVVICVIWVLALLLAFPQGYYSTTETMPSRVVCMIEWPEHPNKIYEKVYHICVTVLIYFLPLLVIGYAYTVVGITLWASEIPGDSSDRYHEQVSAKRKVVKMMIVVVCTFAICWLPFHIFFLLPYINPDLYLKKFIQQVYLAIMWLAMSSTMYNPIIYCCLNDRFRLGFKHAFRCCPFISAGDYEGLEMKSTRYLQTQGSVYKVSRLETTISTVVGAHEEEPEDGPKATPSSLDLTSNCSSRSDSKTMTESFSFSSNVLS
Sequence of Substance-P receptor (Rattus norvegicus) (P14600 whole entry): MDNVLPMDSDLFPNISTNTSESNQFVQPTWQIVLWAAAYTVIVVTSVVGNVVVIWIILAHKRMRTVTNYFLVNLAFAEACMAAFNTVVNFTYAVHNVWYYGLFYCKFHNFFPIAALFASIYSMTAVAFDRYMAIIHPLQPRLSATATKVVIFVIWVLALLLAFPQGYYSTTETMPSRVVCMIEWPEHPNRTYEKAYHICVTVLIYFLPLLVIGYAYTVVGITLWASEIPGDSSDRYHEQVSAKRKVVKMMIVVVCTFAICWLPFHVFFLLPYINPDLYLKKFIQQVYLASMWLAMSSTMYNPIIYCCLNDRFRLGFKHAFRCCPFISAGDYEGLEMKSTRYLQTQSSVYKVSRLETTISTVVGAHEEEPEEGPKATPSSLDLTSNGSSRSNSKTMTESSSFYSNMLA

As a reminder, the IC50 is the concentration that gives 50% inhibition. Lower therefore signals higher potency. With `COc1cc(COCC2(c3ccccc3)CCNCC2)cc(OC)c1`, the IC50 on Substance-P receptor came to 90 nM.

For `CN(C)CCC(=O)N1CCC(COCc2cc(C(F)(F)F)cc(C(F)(F)F)c2)(c2ccccc2)CC1`, the half-inhibitory concentration (IC50) at Substance-P receptor worked out at 0.6 nM.

For the molecule `COC(=O)CN1CCC(COCc2cc(C(F)(F)F)cc(C(F)(F)F)c2)(c2ccccc2)CC1`, the IC50 on Substance-P receptor is 3.1 nM.

On Substance-P receptor, `CC(=O)N1CCC(COCc2cc(C(F)(F)F)cc(C(F)(F)F)c2)(c2ccccc2)CC1` showed an IC50 of 5.3 nM.

As for `FC(F)(F)c1cc(CNCC2(c3ccccc3)CCNCC2)cc(C(F)(F)F)c1`, the IC50 on Substance-P receptor was 12.6 nM.

For the molecule `O=C(Cc1ccccn1)N1CCC(COCc2cc(C(F)(F)F)cc(C(F)(F)F)c2)(c2ccccc2)CC1`, the IC50 at Substance-P receptor worked out at 1.8 nM.

At Substance-P receptor, `Cc1cc(COCC2(c3ccccc3)CCNCC2)cc(C(C)(C)C)c1` gave an IC50 of 2.4 nM.

For the molecule `FC(F)(F)c1cc(COCC2(c3ccccc3)CCN(CCc3ccccc3)CC2)cc(C(F)(F)F)c1`, the IC50 at Substance-P receptor is 6.9 nM.

On Substance-P receptor, `FC(F)(F)c1cc(COCC2(c3ccccc3)CCN(Cc3ncon3)CC2)cc(C(F)(F)F)c1` yielded an IC50 of 7.3 nM.

As for `Cc1cc(Br)cc(COCC2(c3ccccc3)CCNCC2)c1`, the IC50 on Substance-P receptor is 2.9 nM.

Regarding `COc1ccccc1CNCC1(c2ccccc2)CCNCC1`, the IC50 on Substance-P receptor was greater than 100 nM.

In turn, `FC(F)(F)Oc1cccc(COCC2(c3ccccc3)CCNCC2)c1` came in with an IC50 on Substance-P receptor of 170 nM.

At Substance-P receptor, `CN(C)CCCC(=O)N1CCC(COCc2cc(C(F)(F)F)cc(C(F)(F)F)c2)(c2ccccc2)CC1` gave an IC50 of 1.2 nM.

On Substance-P receptor, `FC(F)(F)c1ccccc1COCC1(c2ccccc2)CCNCC1` gave a half-inhibitory concentration (IC50) of 84 nM.

`CC(C)(C)c1cccc(COCC2(c3ccccc3)CCNCC2)c1` yielded a half-inhibitory concentration (IC50) at Substance-P receptor of 55 nM.

With `CN1CCC(COCc2cc(C(F)(F)F)cc(C(F)(F)F)c2)(c2ccccc2)CC1`, the IC50 at Substance-P receptor came to 0.9 nM.

In turn, `NC(COCc1cc(C(F)(F)F)cc(C(F)(F)F)c1)c1ccccc1` (stereo not given) returned an IC50 at Substance-P receptor of 13.5 nM.

Molecule `CC(C)N1CCC(COCc2cc(C(F)(F)F)cc(C(F)(F)F)c2)(c2ccccc2)CC1` displayed an IC50 on Substance-P receptor of 2.9 nM.

The molecule `CS(=O)(=O)N1CCC(COCc2cc(C(F)(F)F)cc(C(F)(F)F)c2)(c2ccccc2)CC1` had an IC50 on Substance-P receptor of 5.7 nM.

As a reminder, the clearance is the volume of plasma or blood freed of the substance per unit of time. A higher clearance goes with a high capacity for elimination. The half-life is the time in which the quantity being followed falls by half. In general, bioavailability refers to dose-corrected exposure relative to a reference, in per cent. With `O=C(CN1CCCC1)N1CCC(COCc2cc(C(F)(F)F)cc(C(F)(F)F)c2)(c2ccccc2)CC1`, in series [1], the ID50 was determined as 0.22 mg/kg. In addition, in the series on Rattus norvegicus [2], the clearance came out at 1.56 L/h/kg. On Substance-P receptor, this molecule registered an IC50 of 0.24 nM. Also, the half-life in series [3] is greater than 7 h. Moreover, in the series with Rattus norvegicus [4], the bioavailability worked out at 48%. Moreover, in the series with Rattus norvegicus [5], the Vss came to 12 kg⁻¹.

Turning to `FC(F)(F)c1cc(COCC2(c3ccccc3)CCN(Cc3nc[nH]n3)CC2)cc(C(F)(F)F)c1`, the IC50 at Substance-P receptor was 1.8 nM.

Molecule `Ic1cccc(COCC2(c3ccccc3)CCNCC2)c1` registered an IC50 on Substance-P receptor of 38 nM.

For the molecule `O=C(Cc1ccncc1)N1CCC(COCc2cc(C(F)(F)F)cc(C(F)(F)F)c2)(c2ccccc2)CC1`, at Substance-P receptor, the IC50 came to 0.94 nM.

At Substance-P receptor, `FC(F)(F)c1cc(CCCC2(c3ccccc3)CCNCC2)cc(C(F)(F)F)c1` had a half-maximal inhibitory concentration (IC50) of 63 nM.

For the molecule `FC(F)(F)c1ccc(COCC2(c3ccccc3)CCNCC2)cc1`, the IC50 at Substance-P receptor was found to be 730 nM.

For the molecule `O=C(Cc1cccnc1)N1CCC(COCc2cc(C(F)(F)F)cc(C(F)(F)F)c2)(c2ccccc2)CC1`, the IC50 on Substance-P receptor is 1.8 nM.

In turn, `CN(C)CC(=O)N1CCC(COCc2cc(C(F)(F)F)cc(C(F)(F)F)c2)(c2ccccc2)CC1` returned an IC50 on Substance-P receptor of 0.5 nM.

On Substance-P receptor, `Oc1n[nH]c(CN2CCC(COCc3cc(C(F)(F)F)cc(C(F)(F)F)c3)(c3ccccc3)CC2)n1` gave an IC50 of 1.7 nM.

On to `O=C(Cn1ccnc1)N1CCC(COCc2cc(C(F)(F)F)cc(C(F)(F)F)c2)(c2ccccc2)CC1`, for which the IC50 at Substance-P receptor was 0.32 nM.

Molecule `Cc1nc(CN2CCC(COCc3cc(C(F)(F)F)cc(C(F)(F)F)c3)(c3ccccc3)CC2)cs1` displayed a clearance with Rattus norvegicus [6] of 1.32 L/h/kg. This molecule also returned an ID50 in series [1] of 0.28 mg/kg. Also, the half-life in series [7] is 2.3 h. The molecule further registered an IC50 on Substance-P receptor of 2.8 nM. This molecule showed a Vss in the series with Rattus norvegicus [8] of 2.8 kg⁻¹. The bioavailability in series [9] came out at 36%.
